The values that follow come from ChEMBL document CHEMBL1275413, “Comparison of antimicrobial resistance profiles among extended-spectrum-beta-lactamase-producing and acquired AmpC beta-lactamase-producing Escherichia coli isolates from Canadian intensive care units” (2008).

In general, MIC refers to the smallest concentration in the dilution series that meets the test's criterion for growth inhibition. Read a high MIC as a less susceptible organism. The MIC50 is an inhibitory concentration at the 50% level, which refers to growth in some studies and to a panel of isolates in others. Usually MIC90 stands for the lowest concentration that inhibits either 90% of growth or 90% of the strains tested, depending on the study.

Holding throughout (format): functional
The subject of assay [1] is Escherichia coli. The assay can be described thus: Antibacterial activity against ESBL-producing Escherichia coli assessed as resistant isolates by broth microdilution method. A digest of the protocol:
(§1)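 ICU clinical E. coli isolates, with ESBL or acquired AmpC genotype confirmed (AmpC families by multiplex PCR and sequencing), were stored at −80°C in skim milk and subcultured twice from frozen stock. MICs were determined in triplicate by CLSI broth microdilution. The panel included ampicillin, piperacillin-tazobactam, ceftriaxone, cefepime, cefoxitin, gentamicin, fluoroquinolones, carbapenems, doxycycline, tigecycline and trimethoprim-sulfamethoxazole.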
(Broth dilution looks for growth in wells or tubes with falling amounts of substance.)

Assay [2] concerns Escherichia coli. The assay can be described thus: Antibacterial activity against AmpC-producing Escherichia coli assessed as resistant isolates by broth microdilution method. The essentials: as §1
Assay [3] has as its system Escherichia coli. As to the kind of experiment: Antibacterial activity against ESBL-producing Escherichia coli isolate by broth microdilution method. A digest of the protocol: (§2)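 Clinical E. coli isolates from Canadian ICUs (CAN-ICU), one per patient and site, genotypically confirmed ESBL or acquired AmpC producers. AmpC groups (EBC, DHA, FOX, CIT) were typed by multiplex PCR and sequencing. Isolates were stored at −80°C in skim milk and subcultured twice from frozen stock. MICs were determined in triplicate by CLSI broth microdilution.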

Assay [4] deals with Escherichia coli. As to the kind of experiment: Antibacterial activity against AmpC-producing Escherichia coli isolate by broth microdilution method. The essentials:
as §2

In assay [5] the test system is Escherichia coli. The assay can be described thus: Antibacterial activity against ESBL-producing Escherichia coli assessed as sensitive isolates by broth microdilution method. A digest of the protocol: as §2
The test system of assay [6] is Escherichia coli. As to the kind of experiment: Antibacterial activity against AmpC-producing Escherichia coli assessed as sensitive isolates by broth microdilution method. The essentials:
as §2

In assay [7] the test system is Escherichia coli. The assay can be described thus: Antibacterial activity against AmpC-producing Escherichia coli assessed as sensitive isolates by broth microdilution method in presence of Tazobactam. A digest of the protocol: as §2
For assay [8], the system named is Escherichia coli. As to the kind of experiment: Antibacterial activity against ESBL-producing Escherichia coli isolate by broth microdilution method in presence of Tazobactam. The essentials:
as §2

The test system of assay [9] is Escherichia coli. The assay can be described thus: Antibacterial activity against ESBL-producing Escherichia coli assessed as resistant isolates by broth microdilution method in presence of Tazobactam. A digest of the protocol:
as §1

Assay [10] has as its system Escherichia coli. As to the kind of experiment: Antibacterial activity against ESBL-producing Escherichia coli assessed as sensitive isolates by broth microdilution method in presence of Tazobactam. A digest of the protocol:
as §2

Assay [11] has as its system Escherichia coli. As to the kind of experiment: Antibacterial activity against AmpC-producing Escherichia coli isolate by broth microdilution method in presence of Tazobactam. A digest of the protocol: as §2

Converted amounts (≈) assume the structure as drawn.

For the compound `CC1(C)S[C@@H]2[C@H](NC(=O)[C@H](N)c3ccccc3)C(=O)N2[C@H]1C(=O)O` [AMPICILLIN], the Activity in assay [1] amounted to 100%. Moreover, the Activity in assay [2] is 100%. For the same compound, in assay [3], the MIC is > 256 µg/mL, the MIC50 was > 256 µg/mL and the MIC90 is > 256 µg/mL. In assay [4], the MIC was > 256 µg/mL, the MIC50 is > 256 µg/mL and the MIC90 is > 256 µg/mL.
Turning to `CO/N=C(\C(=O)N[C@@H]1C(=O)N2C(C(=O)[O-])=C(C[N+]3(C)CCCC3)CS[C@H]12)c1csc(N)n1` [CEFEPIME], the Activity in [1] is given as 11.1%; in assay [5], 50%; in assay [6], 100%. Also, the MIC50 in assay [3] was 8 µg/mL (≈ 16.6 µM); in [4], ≤ 1 µg/mL. In addition, the MIC90 in assay [3] was 32 µg/mL (≈ 66.6 µM); in assay [4] it was ≤ 1 µg/mL. Besides, the MIC in [4] is ≤ 1 µg/mL.
Consider `CO[C@@]1(NC(=O)Cc2cccs2)C(=O)N2C(C(=O)O)=C(COC(N)=O)CS[C@@H]21` [CEFOXITIN], for which the Activity amounted to 16.7% in [1], 100% in [2] and 61.1% in [5]. Also, the MIC50 in [3] stood at 8 µg/mL (≈ 18.7 µM); in assay [4], 256 µg/mL (≈ 599 µM). Also, the MIC90 in assay [3] was 32 µg/mL (≈ 74.9 µM); in [4], > 256 µg/mL.
Regarding `CO/N=C(\C(=O)N[C@@H]1C(=O)N2C(C(=O)O)=C(CSc3nc(=O)c(O)nn3C)CS[C@H]12)c1csc(N)n1` [CEFTRIAXONE], the Activity came to 83.3% in assay [1], 11.1% in assay [2], 5.6% in [5] and 44.4% in assay [6]. Also, the MIC50 in assay [3] was 128 µg/mL (≈ 231 µM); in [4], 16 µg/mL (≈ 28.9 µM). The MIC90 in assay [3] is > 256 µg/mL; in assay [4] it was 64 µg/mL (≈ 115 µM).
For `O=C(O)c1cn(C2CC2)c2cc(N3CCNCC3)c(F)cc2c1=O` [CIPROFLOXACIN], the Activity is recorded as 83.3% in assay [1], 11.1% in assay [2], 16.7% in assay [5] and 85.2% in assay [6]. The MIC50 in assay [3] is > 16 µg/mL; in assay [4] it was ≤ 0.06 µg/mL. For the same compound, the MIC90 in assay [3] and in assay [4] was > 16 µg/mL each time.
As to `C[C@H]1c2cccc(O)c2C(=O)C2=C(O)[C@]3(O)C(=O)C(C(N)=O)=C(O)[C@@H](N(C)C)[C@@H]3[C@@H](O)[C@@H]21.O` [DOXYCYCLINE], the Activity in assay [1] came to 33.3%; in [2] it was 18.5%; in [5] it was 61.1%; in assay [6] it was 66.7%. The results for the MIC50 in assay [3] and in assay [4] were 4 µg/mL and 2 µg/mL, respectively. For the same compound, the MIC90 in [3] and in [4] was 64 µg/mL throughout.
`C[C@@H](O)[C@H]1C(=O)N2C(C(=O)O)=C(S[C@@H]3CN[C@H](C(=O)Nc4cccc(C(=O)O)c4)C3)[C@H](C)[C@H]12` [ERTAPENEM]: the Activity in [5] and in assay [6] was 100% in each case. In addition, the MIC50 in assay [3] and in assay [4] was 0.12 µg/mL (≈ 0.252 µM) in each case. Moreover, the MIC90 in assay [3] came to 0.25 µg/mL (≈ 0.526 µM); in assay [4], 0.5 µg/mL (≈ 1.05 µM).
Take `C[C@H]1COc2c(N3CCN(C)CC3)c(F)cc3c(=O)c(C(=O)O)cn1c23.C[C@H]1COc2c(N3CCN(C)CC3)c(F)cc3c(=O)c(C(=O)O)cn1c23.O` [LEVOFLOXACIN]: the Activity turned out to be 83.3% in assay [1], 26.6% in assay [2], 16.7% in assay [5] and 88.9% in [6]. In addition, the MIC50 in assay [3] was 16 µg/mL; in assay [4], ≤ 0.06 µg/mL. In addition, the MIC90 in assay [3] was found to be 32 µg/mL; in assay [4] it was 16 µg/mL.
`C[C@@H](O)[C@H]1C(=O)N2C(C(=O)O)=C(S[C@@H]3CN[C@H](C(=O)N(C)C)C3)[C@H](C)[C@H]12` [MEROPENEM]: in [5], the Activity is given as 100%. Also, the Activity in assay [6] is reported as 100%. For the same compound, in assay [3], the minimum inhibitory concentration (MIC) was ≤ 0.12 µg/mL, the MIC50 is ≤ 0.12 µg/mL and the MIC90 was ≤ 0.12 µg/mL. In [4], the MIC was ≤ 0.12 µg/mL, the MIC50 is ≤ 0.12 µg/mL and the MIC90 was ≤ 0.12 µg/mL.
Turning to `CCN1CCN(C(=O)N[C@@H](C(=O)N[C@@H]2C(=O)N3[C@@H]2SC(C)(C)[C@@H]3C(=O)O)c2ccccc2)C(=O)C1=O` [PIPERACILLIN], the Activity is 100% in assay [7], 5.6% in [9] and 94.4% in assay [10]. In addition, the MIC50 in assay [8] and in assay [11] was 2 µg/mL each time. Further, the MIC90 in [8] and in [11] was 8 µg/mL in each case.
As to `CN(C)c1cc(NC(=O)CNC(C)(C)C)c(O)c2c1C[C@H]1C[C@H]3[C@H](N(C)C)C(O)=C(C(N)=O)C(=O)[C@@]3(O)C(O)=C1C2=O` [TIGECYCLINE], the Activity in [5] and in assay [6] was 100% in each case. Besides, the MIC50 worked out at 0.5 µg/mL (≈ 0.854 µM) in assay [3] and 0.25 µg/mL (≈ 0.427 µM) in [4]. The MIC90 in assay [3] was found to be 1 µg/mL (≈ 1.71 µM); in assay [4], 0.5 µg/mL (≈ 0.854 µM).
Regarding GENTAMICIN, the Activity is 27.8% in [1], 3.7% in assay [2], 66.7% in [5] and 88.9% in [6]. The MIC50 is 1 µg/mL in assay [3] and < 0.25 µg/mL in assay [4]. Also, the MIC90 amounted to 16 µg/mL in assay [3] and 8 µg/mL in [4].
